Most compounds without a hit are left out; they make up all but 3.8% or so of the library.
B2AR ag = activates human beta-2 adrenergic receptor causing internalization | P07550 | Am2.2-beta2AR cells, FAP receptor internalization, flow cytometry | response, % (no concentration beside the values) | 340,000 compounds, 0.43% hits | AID 504454;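 active = response above a set limit, near 3 SD of response in nonfluorescent compounds, cut at about 42% in these data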
Target sequence (P07550 whole entry, looked up): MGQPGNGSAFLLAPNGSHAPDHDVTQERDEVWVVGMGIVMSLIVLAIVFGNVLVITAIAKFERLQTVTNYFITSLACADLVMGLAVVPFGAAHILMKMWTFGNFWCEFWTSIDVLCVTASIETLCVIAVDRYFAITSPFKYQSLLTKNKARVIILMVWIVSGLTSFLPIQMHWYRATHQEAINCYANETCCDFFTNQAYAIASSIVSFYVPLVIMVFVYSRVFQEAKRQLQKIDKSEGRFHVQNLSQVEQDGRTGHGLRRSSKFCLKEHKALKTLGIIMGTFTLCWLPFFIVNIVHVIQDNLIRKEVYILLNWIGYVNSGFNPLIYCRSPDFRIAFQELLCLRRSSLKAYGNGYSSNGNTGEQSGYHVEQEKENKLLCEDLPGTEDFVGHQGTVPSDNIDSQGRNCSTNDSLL
T cell HTS = T cell immune modulation candidate | 330,000 compounds, 0.068% hits | 2C CD8+ T cell-vesicle binding, flow cytometry; active compounds read low | response (vesicle binding), % at 7 µM;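 active = response, share of CD8 T cells binding vesicles, and their 90th percentile fluorescence all below set limits, cut at about 80% in these data, passing the limit was not always enough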;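 note: values below 100% mean blocked vesicle binding to the CD8+ T cells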
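System: murine 2C transgenic CD8+ T lymphocytes; also added: QL9-loaded Drosophila micro-vesicles; times: binding 1.5 h at 37 °C; measured by: flow cytometry, PE anti-B7-1 (FL2) versus Alexa647 anti-CD8 (FL8), PFA-fixed; control set: Peptide-free naked vesicles (low) and QL9 vesicles with 0.7% DMSO vehicle (high)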
Granule exo inh = blocks lytic granule exocytosis. TALL-104 LAMP-1 surface exposure, flow cytometry; cells stimulated with thapsigargin and PMA. inhibition, % at 10 µM. AID 651702. 360,000 compounds, 0.66% hits;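 active = inhibition above about 55%, limit read from the data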
V-ATPase pH = alters yeast V-ATPase proton transport; 350,000 compounds, 0.37% hits; response, % at 10 µM; S. cerevisiae, pHLuorin cytosolic pH fluorescence; in the data active = response mostly above about 7.3%, no sharp cut-off; inactive = mostly below about 5.4%; note: actives read high
rCAG binder = binds r(CAG) RNA repeats; r(CAG) RNA repeat, TO-PRO-1 dye displacement fluorescence; inhibition, % at 3 µM; 370,000 compounds, 1.3% hits; AID 651821;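 active = inhibition above the plate cutoff, the mean of all test compounds on that plate plus 3 SD, cut at about 35% in these data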;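 note: higher means more dye released from RNA so lower well fluorescence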
MPTP block = blocks calcium-induced mitochondrial swelling. isolated mouse mitochondria, Ca2+ swelling absorbance, 30 min. inhibition, % at 10 µM. 360,000 compounds, 1.4% hits;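 active = inhibition of 50% or more, scaled per plate between neutral and stimulator controls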
Exocytosis CP01 = blocks lytic granule exocytosis; shares compounds with Granule exo inh; TALL-104 cells, LAMP-1 externalization, flow cytometry; stimulated with PMA plus thapsigargin; inhibition, % at 10 µM; 1,500 compounds, 11% hits; AID 651954; in the data active = inhibition above about 60%
A number is an active result; i = inactive; nt = not tested or not shown.

SMILES | B2AR ag | T cell HTS | Granule exo inh | V-ATPase pH | rCAG binder | MPTP block | Exocytosis CP01
Cc1cc(C(=O)Nc2ccc(S(=O)(=O)Nc3onc(C)c3C)cc2)cs1 | i | i | i | i | i | i | nt
COc1ccccc1NC(=O)c1ccccc1Oc1ccccc1 | i | i | 67.5 | i | i | i | i
CCC1CCCCN1CCCNC(=O)c1ccc2c(c1)N(Cc1ccc(F)cc1)C(=O)c1ccccc1S2=O (configuration not stated) | i | i | 61.1 | i | i | i | i
COC(=O)[C@]12C[C@H](CC(=O)NCCCN3CCCC3=O)C(=O)N(Cc3ccc4c(c3)OCO4)C1=C[C@H](COCc1ccccc1)O[C@@H]2C | nt | nt | nt | nt | i | nt | nt
CC1CC(C)(C)Nc2ccc(OC(=O)c3ccco3)cc21 (configuration not stated) | i | i | 82 | i | i | i | i
COc1cccc(C(=O)Nc2cccc(-c3ccc4nncn4n3)c2)c1OC | i | i | i | i | i | i | nt
COc1ccc(NC(=O)c2ccccc2OCc2ccc(F)cc2)c(OC)c1 | i | i | 84.6 | i | i | i | i
CN(C)c1ccc(NC(=O)Nc2nc(C(N)C3CCCCC3)cs2)cc1 (configuration not stated) | nt | nt | i | nt | i | i | nt
COc1cccc(N(C)C(=O)[C@@H](C)[C@@H](O)c2ccc(Cl)cc2)c1 | nt | nt | nt | nt | i | nt | nt
Cc1ccccc1CN1CCCCC(NC(=O)C(C)(C)C)C1=O (configuration not stated) | nt | nt | nt | nt | i | nt | nt
CN(C)S(=O)(=O)c1cccc(NC(=O)COc2ccc(C(=O)c3ccccc3)cc2)c1 | i | i | 58.0 | i | i | i | i
Cc1ccc(CSc2nnc(-c3ccc4c(c3)OCO4)o2)cc1 | i | i | i | i | i | i | nt
N#Cc1ccc(NC(=O)OC2CCC23CCC(c2ccccc2)CC3)cc1 (configuration not stated) | nt | nt | nt | nt | i | nt | nt
COc1ccccc1NC(=O)C(C)N(C)Cc1ccc(Cl)s1 (configuration not stated) | i | i | 58 | i | i | i | i
Cc1cc2c(nc1C)CCCN2S(=O)(=O)c1ccc(C(F)(F)F)cc1 | nt | nt | nt | nt | i | nt | nt
Cc1ccc(/C=C2/NC(=O)N(Cc3ccccc3)C2=O)o1 | i | i | 57.5 | i | i | i | i
COC(=O)c1ccccc1NS(=O)(=O)c1ccc(Cl)nc1 | i | i | 86 | i | i | i | i
Cc1c(NC(=O)COc2cccc(Br)c2)c(=O)n(-c2ccccc2)n1C | i | i | 70 | i | i | i | i
Cc1cn2c(=O)c(C(=O)NCc3ccc4c(c3)OCO4)cnc2s1 | i | i | 58.7 | i | i | i | i
COc1ccc(S[C@]2(C(=O)N3CCOCC3)CC(=O)N(C(=O)C3CC3)[C@@H]2c2ccc(OC)cc2)cc1 | nt | nt | nt | nt | i | nt | nt
CCN(CC)CCN(C(=O)c1ccc2c(c1)CCCC2)c1nc2ccc(F)cc2s1 | i | i | i | i | i | i | nt
Cc1oc(-c2ccc(Cl)cc2)nc1CS(=O)CC(=O)NCCN1CCCC1 (configuration not stated) | i | i | 56 | i | i | i | i
CCn1c(SCc2ccc(C(C)(C)C)cc2)nnc1-c1ccc(C(C)(C)C)cc1 | nt | nt | nt | nt | i | nt | nt
O=C(O)C1=C[C@H](c2ccccc2)C[C@H](OCCCCO)O1 | i | nt | 57.7 | i | i | i | i
S=C(Nc1ccccc1Cl)NC1CC2CCCC(C1)N2C1CC1 (configuration not stated) | i | i | 87.1 | i | i | i | i
SMILES | B2AR ag | T cell HTS | Granule exo inh | V-ATPase pH | rCAG binder | MPTP block | Exocytosis CP01
CCOc1ccc(-n2c(SCC(=O)c3ccc4ccccc4c3)nnc2-c2ccc(OC)cc2)cc1 | nt | nt | nt | nt | i | nt | nt
CCCCc1c(-c2ccccc2OC)ncn1Cc1cc(F)ccc1F | nt | nt | nt | nt | i | nt | nt
O[C@H](COc1ccc(OC(F)(F)F)cc1)CN1CCC(C(O)(c2ccccc2)c2ccccc2)CC1 | nt | nt | nt | nt | i | nt | nt
O=c1c2c3c(sc2nc(N2CCNCC2)n1CCc1ccccc1)CCCCC3 | i | i | 59.6 | i | i | i | i
CCCCCCCCN1C(=O)[C@H](CC(=O)NCCCOCCCC)C[C@@]2(C(=O)OC)CC(C)(C)CC=C12 | nt | nt | 59.5 | nt | i | i | i
COc1ccc2nc(C)cc(SCC(=O)N/N=C/c3ccc(O)c(O)c3)c2c1 | i | i | i | i | i | i | nt
COC(=O)C1CN(Cc2ccc(F)cc2)CCS(=O)(=O)N1Cc1ccc(C)cc1 (configuration not stated) | nt | nt | nt | nt | i | nt | nt
O=C(COc1ccc(Br)cc1CNCCc1ccccc1)NCc1ccccc1 | i | i | 67 | i | i | i | i
Cc1ccc(S(=O)(=O)NC(=O)c2cc(C)n(-c3ccccc3)c2C)cc1 | i | i | i | i | i | i | nt
CN(C)C(=O)c1cc(Cl)ccc1Sc1cc(Cl)ccc1Cl | i | i | i | i | i | i | nt
CCOC(=O)C1(Cc2ccccc2)CCN(Cc2cc(OC)c3c(c2)OCO3)CC1 | i | i | 60 | i | i | i | i

Screens: PubChem, several laboratories
